Most compounds without a hit are left out; they make up all but 2.1% or so of the library.
L929 necroptosis – blocks zVAD induced death of L929 cells. L929 zVAD necroptosis rescue, ATP luminescence, 24 h; with zVAD 60 µM. viability rescue, % at 10 µM. actives 0.38% (n = 220,000);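 active = activation, scaled between plate controls, above about 75%, limit read from the data; inactive = activation under that limit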
STAT3 act-1 – increases IL-6 driven STAT3 reporter signal; U3A cells, IL-6 STAT3-luciferase reporter, luminescence; 100% = signal with IL-6 EC80 alone; activation (% of control), % at 5.6 µM; actives 0.91% (n = 190,000);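 active = activation above the screen-wide mean of compound activation plus 3 SD, cut at about 130% in these data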
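Material: STAT3-luciferase reporter U3A cells. Controls: IL-6-treated wells, 100% activation. Read-out: % activation versus median of IL-6-stimulated wells. Probe or stimulus: IL-6 stimulus at 33 ng/mL final. Timing: compound 1 h, then IL-6 6 h at 37 °C. Signal: reporter luminescence signal.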
STAT1 inh – inhibitors of IFN-gamma induced STAT1 signaling | inhibition, % at 5.5 µM | actives 0.35% (n = 200,000) | NIH 3T3 STAT1-luciferase reporter, luminescence | AID 920;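 active = inhibition above a set limit, the mean inhibition across all tested compounds plus 3 SD, cut at about 34% in these data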
TNF necrop inh – TNF-alpha cell death inhibition in Jurkat FADD-/- cells; Jurkat FADD-/- TNF necroptosis rescue, ATP luminescence, 24 h; 0 = TNF only, 100 = no-TNF cells; activation (protection from cell death), % at 10 µM; actives 0.068% (n = 220,000); AID 463075;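 active = activation, meaning protection from cell death, of at least 50% relative to plate controls; inactive = activation below 50%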;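 note: necroptosis triggered by 40 ng/mL TNF-alpha added together with compound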
STAT3 blocker – inhibitors of IL-6 induced STAT3 signaling; AID 862; inhibition, % at 5.5 µM; actives 0.89% (n = 190,000); U3A cells, IL-6 STAT3-luciferase reporter, luminescence; host cell line lacks STAT1;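 active = inhibition above the mean inhibition across all screened compounds plus 3 SD, cut at about 44% in these data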
STAT3 act-2 – confirmation of STAT3 signaling activators; shares compounds with STAT3 act-1; U3A STAT3-luciferase reporter, IL-6 potentiation, luminescence; U3A cells lack STAT1; 100 means same as IL-6 alone; potentiation (% of control), % at 5.7 µM; actives 64% (n = 1,200);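 active = percent activation of the STAT3 luciferase reporter above a set limit taken from the earlier primary screen, cut at about 130% in these data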
NFkB act STAT3ct – counter-screen for STAT3 activators: NF-kappaB activation. shares compounds with STAT3 act-1. human cells, NF-kappaB reporter activation. activation (% of control), % at 5.7 µM. actives 11% (n = 1,200). AID 1309; in the data active = activation above about 120%;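 note: reporter induced by TNF-alpha stimulation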
STAT1 act – counter-screen for STAT3 activators: STAT1 activation; shares compounds with STAT3 act-1; NIH 3T3 STAT1-luciferase reporter, IFN-gamma, luminescence; activation (% of control), % at 5.7 µM; actives 13% (n = 1,200); AID 1318;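 active = activation above the solvent-only control well mean plus 3 SD, set per screening run, cut at about 120% in these data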
Of the large screens only hits and unclear results are named; the others gave an inactive call (follow-up assays come after a bar, where shown).

O=c1c2ccc([N+](=O)[O-])c3cccc(c32)c2nc3ccccc3n12	STAT3 act-1 148 | STAT3 act-2 150 | NFkB act STAT3ct inactive | STAT1 act inactive
CCOC(=O)C1CCN(C2=C(NS(=O)(=O)c3ccc(Cl)cc3)C(=O)c3ccccc3C2=O)CC1	none (no result: STAT3 act-1, STAT1 inh, STAT3 blocker)
N#CC1=C(N)Oc2c(ccc3ccccc23)C1c1ccsc1 (centres undefined)	STAT3 act-1 138 | STAT3 act-2 inactive | NFkB act STAT3ct inactive | STAT1 act inactive
Cc1ccccc1-c1cc(-c2ccccc2O)on1	STAT3 act-1 168 | STAT3 act-2 184 | NFkB act STAT3ct inactive | STAT1 act inactive
Cc1cc(NC(=O)CSc2nc3c([nH]c4ccccc43)c(=O)n2-c2cccc(C(F)(F)F)c2)no1	STAT3 act-1 148 | STAT3 act-2 138 | NFkB act STAT3ct inactive | STAT1 act inactive
O=C(N/N=C/c1ccc(OCC(=O)N2CCCCC2)cc1)c1ccccc1O	STAT3 act-1 141 | STAT3 act-2 146 | NFkB act STAT3ct inactive | STAT1 act inactive
CCCCc1ccc(-c2ccc(Br)cc2)nc1	none
Cc1ccc(NC(=O)CC2Nc3ccccc3NC2=O)cc1Cl (centres undefined)	STAT3 act-1 138 | STAT3 act-2 inactive | NFkB act STAT3ct inactive | STAT1 act inactive
O=C(c1cccc(F)c1)N1CCc2ccccc21	STAT3 act-1 145 | STAT3 act-2 inactive | NFkB act STAT3ct inactive | STAT1 act inactive
O=C(Nc1cccc(-c2nc3ccccc3s2)c1)C1=COCCO1	none
Cn1c(O)c(C2=c3ccccc3=NC2=O)[nH]c1=S	STAT3 act-1 142 | STAT3 act-2 155 | NFkB act STAT3ct inactive | STAT1 act inactive
CC1=C(C(=O)OC2CCCC2)C(c2coc3ccccc3c2=O)C2=C(CCCC2=O)N1 (centres undefined)	STAT3 act-1 136.9 | STAT3 act-2 inactive | NFkB act STAT3ct inactive | STAT1 act inactive
CCc1ccc(OCC(=O)N/N=C2\CC(=O)c3ccccc32)cc1	STAT3 act-1 146 | STAT3 act-2 inactive | NFkB act STAT3ct inactive | STAT1 act inactive
CCN1/C(=C/c2cc[n+](CCCS(=O)(=O)[O-])c3ccccc23)Sc2ccccc21	none
O=C(Nc1nnc(CC(=O)N2CCOCC2)s1)c1cccs1	STAT3 act-1 147 | STAT3 act-2 inactive | NFkB act STAT3ct inactive | STAT1 act inactive
CN1c2ccccc2C(=O)NC1c1ccc(Cl)cc1 (centres undefined)	none
O=C(CCNc1ccc(Cc2ccncc2)cc1)c1cccc([N+](=O)[O-])c1	none
Cc1[nH]c(=S)n(CC2CCCO2)c1C (centres undefined)	none
Cc1ccccc1/C=N/Nc1ncnc2nc[nH]c12	none (no result: STAT3 act-1, STAT1 inh, STAT3 blocker)
Cc1ccc(C2NC(=O)c3c(sc(C)c3C)N2)c(O)c1 (centres undefined)	STAT3 act-1 158 | STAT3 act-2 159 | NFkB act STAT3ct inactive | STAT1 act inactive
O=S(=O)(c1ccc(Br)cc1)N1CCCN(Cc2ccccc2F)CC1	none (no result: L929 necroptosis)
O=C(/C=C/c1cn(CC(O)CN2CCCCC2)c2ccccc12)c1ccccc1 (centres undefined)	none (no result: STAT3 act-1, STAT1 inh, STAT3 blocker)
O=C(Nc1c(F)cccc1F)c1cnc(N2CCN(c3ccccn3)CC2)c2ccccc12	none
COc1ccccc1CN1C(=O)[C@@H]2C(CCC(N)=O)NC3(C(=O)Nc4c3ccc(Cl)c4C)[C@@H]2C1=O (some centres undefined)	none
COc1ccc(C(=O)N2CCN(c3ncnc4c(-c5ccccc5)nsc34)CC2)cc1	none
O=S(=O)(Nc1nc2ccccc2nc1-[n+]1cccc(N=C([O-])c2ccc(Cl)cc2)c1)c1ccccc1	none (no result: STAT3 act-1, STAT1 inh, STAT3 blocker)
CCCNCc1cc(OCC)c(OCC(N)=O)cc1Br	none
CC1CCN(S(=O)(=O)c2ccc(NC(=O)Cc3ccccc3)cc2)CC1	none
COc1cc(NC(=O)c2ccc(Cl)cc2)c(OC)cc1Cl	STAT3 act-1 148.8 | STAT3 act-2 inactive | NFkB act STAT3ct inactive | STAT1 act inactive
O=C(OCn1nnc2ccccc2c1=O)c1ccc(Br)o1	none
COC(=O)c1sccc1NC(=O)c1cc2c(s1)CCCC2	STAT3 act-1 170.2 | STAT3 act-2 145.6 | NFkB act STAT3ct inactive | STAT1 act inactive
Cc1ccc2c(c1C)NC(=O)CC(c1ccccc1O)=N2	none (no result: STAT3 act-1, STAT1 inh, STAT3 blocker)
N#Cc1cn(CC(=O)O)c2ccccc12	STAT3 act-1 140 | STAT3 act-2 140 | NFkB act STAT3ct inactive | STAT1 act inactive
Cn1c(C(=O)O)cnc1Sc1ncc(C(F)(F)F)cc1Cl	none
CCC(=O)N(Cc1cc(=O)[nH]c2ccccc12)c1cccc(C)c1	STAT3 act-1 142.4 | STAT3 act-2 inactive | NFkB act STAT3ct inactive | STAT1 act inactive
CCNC(=S)NS(=O)(=O)c1ccccc1	none
CC(=O)c1ccc(N2C(=O)[C@@H]3C(CCC(N)=O)NC4(C(=O)Nc5c4ccc(Cl)c5C)[C@@H]3C2=O)cc1 (some centres undefined)	STAT3 act-1 137 | STAT3 act-2 inactive | NFkB act STAT3ct inactive | STAT1 act inactive
COc1ccc(C2c3[nH]c4ccccc4c3CCN2C(=O)c2cc3ncccn3n2)c(F)c1 (centres undefined)	STAT3 act-1 146 | STAT3 act-2 149 | NFkB act STAT3ct inactive | STAT1 act inactive
COc1ccc(N=Cc2sc3ccccc3c2Cl)cc1	STAT3 act-1 136.8 | STAT3 act-2 inactive | NFkB act STAT3ct inactive | STAT1 act 132.2
FC(F)(F)c1nnc2c(Sc3ccccc3)nc3ccccc3n12	none
CCCC1=Nc2cc(C(=O)NCCCOCC)ccc2Sc2ccccc21	STAT3 act-1 136.6 | STAT3 act-2 inactive | NFkB act STAT3ct 156.3 | STAT1 act inactive
COC(=O)c1cccc(NC(=O)CCCOc2cccc(C)c2)c1	STAT3 act-1 136 | STAT3 act-2 inactive | NFkB act STAT3ct inactive | STAT1 act inactive
COc1cc(NC(=O)C/C(C)=N/NC(=O)Cc2ccccc2)c(OC)cc1Cl	none
CCN(CC)CCOC(=O)c1cccc(Cl)c1	none
CN(C)c1ccc(P(=O)(Nc2ccc([N+](=O)[O-])cc2)N2CCOCC2)c(NC(=O)c2cccs2)c1 (centres undefined)	STAT3 act-1 140.1 | STAT3 act-2 149.0 | NFkB act STAT3ct inactive | STAT1 act inactive
CNc1cc([N+](=O)[O-])ccc1N/C=C/C(=O)c1cccs1	STAT3 act-1 176 | STAT3 act-2 153 | NFkB act STAT3ct inactive | STAT1 act inactive
CCSc1nc2ccccc2[nH]1	none
COCCCNC(=O)Cn1cc(C(C)=O)c2ccccc21	none

Screens (PubChem)
